Measured values published in article PMC7953430 (Chemical Science, 2020).
Several values for one entry are separate records, joined by “and”; a condition that tells them apart may be missing. Equal values may be shown once. Read-outs that look alike come from different tables or passages of the source.

Experiments:
[1] = test system: SK-MEL-28 human skin melanoma cells; assay: Resazurin; type: cell-based
[2] = Solubility in high ionic strength solvents; type: physicochemical; conditions: DPBS, media
[3] = aerated MeCN; cited from earlier work
[4] = Singlet oxygen sensitization quantum yield; type: physicochemical; conditions: PF6 salts; for ΦΔ singlet oxygen quantum yield: air-saturated MeCN, excitation wavelength in brackets; for 1O2 quantum yield ΦΔ: MeCN
Procedure, shortened: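 ΦΔ was measured from ¹O₂ emission near 1276 nm, relative to [Ru(bpy)₃](PF₆)₂ (ΦΔ = 0.56 in aerated MeCN). Samples were 5–20 μM PF₆⁻ salts in air-bubbled, CaH₂-distilled MeCN. Excitation was at the longest wavelength maximising 1268 nm emission. Absorbance and refractive index corrections were applied, in triplicate.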

SK-MEL-28 cells [5] = assay: Resazurin; type: cell-based, human
Procedure, shortened: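 SK-MEL-28 cells were equilibrated at 1% O₂ for 2–3 h before dosing and kept hypoxic for at least 16 h. During illumination plates were sealed with qPCR films (about 20 °C, ≤1.5 h). Light was cool white (400–700 nm), green (523 nm) or red (633 nm) at 20 mW cm⁻² to 100 J cm⁻². Cells recovered in normoxia before the resazurin read. PI was dark EC50/light EC50.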

SK-MEL-28 cells [6] = assay: Sulforhodamine B; type: cell-based, human; conditions: SRB, hypoxia, across light treatments
SK-MEL-28 cells [7] = assay: Os-4T interassay repeats, resazurin, normoxia; type: cell-based, human
SK-MEL-28 cells [8] = assay: Os-4T interassay repeats, resazurin, hypoxia; type: cell-based, human
Procedure, shortened: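 Hypoxic (1% O₂) SK-MEL-28 phototoxicity was read by resazurin across repeats under three light conditions. Repeat 0 was run in 96-well plates; repeats 1–5 were run within a month in 384-well plates. Plate maps, pipette tips and seed stock (repeats 4–5) were varied, and overhead lights were off in repeat 5. Cells were at passages 10–15, with three replicates per repeat.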

[9] = test system: SK-MEL-28 human amelanotic melanoma cells; assay: External validation; type: cell-based; conditions: SK-MEL-28, external validation
Procedure, shortened: (§1)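 SK-MEL-28 and B16-F10 cells (B16-F10 grown in DMEM) in log phase were seeded and dosed with 1 nM–300 μM test compound diluted in DPBS (<1.2% v/v DMSO). Plates were irradiated 15–22 h after dosing with broadband projector visible light or a red 630 nm LED panel (33–40 mW cm⁻², 100 J cm⁻²). Resazurin was read at 48 h (530/620 nm). PI was dark EC50/light EC50.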

[10] = test system: B16-F10 murine melanotic melanoma cells; assay: External validation; type: cell-based
Procedure, shortened: as §1

SK-MEL-28 cells [11] = assay: NIR 733 nm photocytotoxicity, normoxia; type: cell-based, human; conditions: read-out: EC50 with 733 nm light, 100 J cm^–2, 5 mW cm^–2
Procedure, shortened: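 Normoxic SK-MEL-28 monolayers in 384-well plates were illuminated with a 733 nm laser through a frontal diffuser (5 mW cm⁻², 100 J cm⁻²), with sham-treated dark controls. Viability was read by resazurin and EC50 was taken from the dose–response curve.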

SK-MEL-28 cells [12] = assay: NIR 753 nm photocytotoxicity on Modulight ML8500; type: cell-based, human; conditions: 10 μM, 300 mW cm^–2, 200*2 (≥400) J cm^–2, resazurin
Procedure, shortened: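 SK-MEL-28 wells were illuminated one by one with a 753 nm laser at a constant 300 mW cm⁻² over 0–400 J cm⁻², at 37 °C and 5% CO₂. Viability was read by resazurin relative to dark wells, in triplicate.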

female C57BL/6J mice = assay: Maximum tolerated dose in mice; type: in vivo; conditions: ip doses above 100 mg kg^–1 (100, 125, 200); behaviour resolved after 2 h
[13] = read-out: EC50 ± SEM Dark, normoxia 18.5–21% O2, no light
[14] = read-out: visible EC50, normoxia, visible light 100 J cm^–2

For `[Cl-].[Cl-].[Os+2].c1cnc2c(c1)ccc1cccnc12.c1cnc2c(c1)ccc1cccnc12.c1cnc2c(c1)ccc1cccnc12` [[Os(phen)3]Cl2, reference compound], the “PI regardless of wavelength” value ([1]; normoxia, visible, green or red) was 2–4, the EC50 [1, 13] was 158000 nM and the “solubility in high ionic strength solvents” value [2] was > 300 µM.
For `F[P-](F)(F)(F)(F)F.F[P-](F)(F)(F)(F)F.[Ru+2].c1ccc(-c2ccccn2)nc1.c1ccc(-c2ccccn2)nc1.c1ccc(-c2ccccn2)nc1` [[Ru(bpy)3](PF6)2], the “ΦΔ singlet oxygen quantum yield (standard)” value [3] is listed as 0.56.
In the case of [Os(phen)2(IP)]^2+ [Os-0T], the “ΦΔ singlet oxygen quantum yield” value [4] is reported as 0.43 [473].
With [Os(phen)2(IP-1T)]^2+ [Os-1T] the “ΦΔ singlet oxygen quantum yield” value [4] was 0.42 [473].
With [Os(phen)2(IP-2T)]^2+ [Os-2T] the “ΦΔ singlet oxygen quantum yield” value [4] was 0.49 [472] and the EC50 [1, 13] was 35700 nM.
With [Os(phen)2(IP-3T)]^2+ [Os-3T] the “1O2 quantum yield ΦΔ” value [4] was 51%, the “ΦΔ singlet oxygen quantum yield” value [4] was 0.51 [525] and the “PI Green” value ([1]; normoxia, dark EC50/green 523 nm EC50) was 103. The “PI Visible (phototherapeutic index)” value ([1]; normoxia, dark EC50/visible EC50) was 369 and the EC50 [1, 14] was 153 nM.
For [Os(phen)2(IP-4T)]^2+ [Os-4T], the “1O2 quantum yield ΦΔ” value [4] was 95%, the “ΦΔ singlet oxygen quantum yield” value [4] was 0.95 [525] and the EC50 ([1]; read-out: EC50 with green light, normoxia, green 523 nm, 100 J cm^–2) was 1 nM. The EC50 ([1]; read-out: EC50 with red light, normoxia, red 633 nm, 100 J cm^–2) was 10 nM, the EC50 [1, 13] was 65100 nM and the EC50 [1, 14] was 0.018 nM. The “PI Green” value (SK-MEL-28 cells [5]; hypoxia 1% O2, dark EC50/green EC50) was 91 and > 90, the “PI Visible” value (SK-MEL-28 cells [5]; hypoxia 1% O2, dark EC50/visible EC50) was > 90 and the EC50 (SK-MEL-28 cells [5]; read-out: light EC50 values in hypoxia, hypoxia 1% O2, across visible, green, red light) was 651 to 835 nM. For the same compound, the “total growth inhibition (TGI), light-treated samples” value (SK-MEL-28 cells [6]) was 140 to 170 nM, the EC50 (SK-MEL-28 cells [7]; read-out: EC50 range over repeats, green, normoxia) was 1.16 to 25.4 nM and the EC50 (SK-MEL-28 cells [7]; read-out: EC50 range over repeats, red, normoxia) was 10 to 46.2 nM. The EC50 (SK-MEL-28 cells [7]; read-out: EC50 range over repeats, visible, normoxia) was 0.0178 to 8.91 nM, the EC50 (SK-MEL-28 cells [7]; read-out: average dark EC50 across repeats, either oxygen condition (normoxia and hypoxia), <7% variation) was 62800 nM and the EC50 (SK-MEL-28 cells [7]; read-out: average normoxic EC50, green, normoxia, repeats) was 11.7 nM. The EC50 (SK-MEL-28 cells [7]; read-out: average normoxic EC50, red, normoxia, repeats) was 30.8 nM, the EC50 (SK-MEL-28 cells [7]; read-out: average normoxic EC50, visible, normoxia, repeats) was 1.62 nM and the “PI range across repeats and three light conditions” value (SK-MEL-28 cells [8]; hypoxia 1% O2) was 32 to 167. For the same compound, the “average hypoxic PI across the three light conditions” value (SK-MEL-28 cells [8]; hypoxia 1% O2, repeat 3 excluded) was 90, the EC50 ([9]; read-out: red EC50) was 9.44 nM and the EC50 ([9]; read-out: visible EC50) was 2.91 nM. The “PI Visible” value ([10]; B16-F10, dark EC50/visible EC50) was > 20 000 and > 10^4, the EC50 ([10]; read-out: visible EC50, B16-F10, external validation) was 15 nM and the EC50 (SK-MEL-28 cells [11]) was 803 nM. The “reduction of relative cell viability compared to dark” value (SK-MEL-28 cells [12]) was 14% and the observed clinical toxicity (female C57BL/6J mice) was “mild toxicity”.
